# Source: ChEMBL document CHEMBL1158526, “Labeled 3-aryl-4-indolylmaleimide derivatives and their potential as angiogenic PET biomarkers” (Bioorg Med Chem, 2010)
# Tests used:
# [1] = Octanol-phosphate buffered saline partition coefficient, log D at pH 7.4; format: physicochemical
# Procedure, shortened: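 About 200 µCi of the [¹¹C] tracer was taken up in 5 mL n-octanol and mixed with 1 mL phosphate buffer (pH 7.4, 100 mM), a 5:1 octanol:buffer ratio. The mixture was vortexed for 2 min, the phases were separated, and each phase was measured for radioactivity.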
# Blood [2] = assay: Metabolic stability in human blood assessed as residual radioactivity at 300 uCi after 30 mins by RP-HPLC; format: ADME, tissue-based; conditions: 0.5 h
# Procedure, shortened: (§1)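 Fresh human EDTA blood, 1 mL aliquots, was preincubated at 37 °C for 15 min. About 300 µCi of the [¹¹C] tracer was added and samples were held for 0, 30 or 60 min. Samples were centrifuged, and the plasma was extracted with cold THF/ACN (30:70) and centrifuged again. The extract was analysed by RP-HPLC and by RP-TLC (40:60 H₂O:ACN) with phosphor imaging; n = 3.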
# Blood [3] = assay: Metabolic stability in human blood assessed as residual radioactivity at 300 uCi after 60 mins by RP-HPLC; format: ADME, tissue-based; conditions: 1 h; procedure, shortened: as §1
# Blood [4] = assay: Biodistribution in blood of nude mouse bearing human U87MG tumor at 197 +/- 16 uCi, iv after 30 mins; format: ADME, organism-based; conditions: in vivo, 0.5 h
# Procedure, shortened: (§2)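 Male nude Hsd-Athymic Nude-nu mice (10–12 weeks) with subcutaneous 293/KDR tumors (1.5–2 × 10⁶ cells, 7–21 days) or U87MG.wt EGFR tumors (1.5–4 × 10⁶ cells with 20% Matrigel, 4–20 days). The [¹¹C] tracer was given via the lateral tail vein in 10% ethanol/saline (1.1 ± 0.3 Ci/µmol; 225 ± 11 µL). At 30 or 60 min, blood was drawn from the orbital sinus and organs were excised, weighed and gamma-counted; results are %ID/g, n = 10–12.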
# Blood [5] = assay: Biodistribution in blood of nude mouse bearing human U87MG tumor at 197 +/- 16 uCi, iv after 60 mins; format: ADME, organism-based; conditions: in vivo, 1 h; procedure, shortened: as §2
# [6] = Biodistribution in tumor of nude mouse bearing human U87MG tumor at 197 +/- 16 uCi, iv after 30 mins; format: ADME, organism-based, Neoplasm; conditions: in vivo, 0.5 h; procedure, shortened: as §2
# [7] = Biodistribution in tumor of nude mouse bearing human U87MG tumor at 197 +/- 16 uCi, iv after 60 mins; format: ADME, organism-based, Neoplasm; conditions: in vivo, 1 h; procedure, shortened: as §2
# Zone of skin [8] = assay: Biodistribution in skin of nude mouse bearing human U87MG tumor at 197 +/- 16 uCi, iv after 30 mins; format: ADME, organism-based; conditions: in vivo, 0.5 h; procedure, shortened: as §2
# Zone of skin [9] = assay: Biodistribution in skin of nude mouse bearing human U87MG tumor at 197 +/- 16 uCi, iv after 60 mins; format: ADME, organism-based; conditions: in vivo, 1 h; procedure, shortened: as §2
# Bone [10] = assay: Biodistribution in bone of nude mouse bearing human U87MG tumor at 197 +/- 16 uCi, iv after 30 mins; format: ADME, organism-based, Bone element; conditions: in vivo, 0.5 h; procedure, shortened: as §2
# Bone [11] = assay: Biodistribution in bone of nude mouse bearing human U87MG tumor at 197 +/- 16 uCi, iv after 60 mins; format: ADME, organism-based, Bone element; conditions: in vivo, 1 h; procedure, shortened: as §2
# Muscle tissue [12] = assay: Biodistribution in muscle of nude mouse bearing human U87MG tumor at 197 +/- 16 uCi, iv after 30 mins; format: ADME, organism-based; conditions: in vivo, 0.5 h; procedure, shortened: as §2
# Muscle tissue [13] = assay: Biodistribution in muscle of nude mouse bearing human U87MG tumor at 197 +/- 16 uCi, iv after 60 mins; format: ADME, organism-based; conditions: in vivo, 1 h; procedure, shortened: as §2
# Liver [14] = assay: Biodistribution in liver of nude mouse bearing human U87MG tumor at 197 +/- 16 uCi, iv after 30 mins; format: ADME, organism-based; conditions: in vivo, 0.5 h; procedure, shortened: as §2
# Liver [15] = assay: Biodistribution in liver of nude mouse bearing human U87MG tumor at 197 +/- 16 uCi, iv after 60 mins; format: ADME, organism-based; conditions: in vivo, 1 h; procedure, shortened: as §2
# Kidney [16] = assay: Biodistribution in kidney of nude mouse bearing human U87MG tumor at 197 +/- 16 uCi, iv after 30 mins; format: ADME, organism-based; conditions: in vivo, 0.5 h; procedure, shortened: as §2
# Kidney [17] = assay: Biodistribution in kidney of nude mouse bearing human U87MG tumor at 197 +/- 16 uCi, iv after 60 mins; format: ADME, organism-based; conditions: in vivo, 1 h; procedure, shortened: as §2
# Blood [18] = assay: Biodistribution in blood of nude mouse bearing human 293/KDR tumor at 197 +/- 16 uCi, iv after 30 mins; format: ADME, organism-based; conditions: in vivo, 0.5 h; procedure, shortened: as §2
# Blood [19] = assay: Biodistribution in blood of nude mouse bearing human 293/KDR tumor at 197 +/- 16 uCi, iv after 60 mins; format: ADME, organism-based; conditions: in vivo, 1 h; procedure, shortened: as §2
# [20] = Biodistribution in tumor of nude mouse bearing human 293/KDR tumor at 197 +/- 16 uCi, iv after 30 mins; format: ADME, organism-based, Neoplasm; conditions: in vivo, 0.5 h; procedure, shortened: as §2
# [21] = Biodistribution in tumor of nude mouse bearing human 293/KDR tumor at 197 +/- 16 uCi, iv after 60 mins; format: ADME, organism-based, Neoplasm; conditions: in vivo, 1 h; procedure, shortened: as §2
# Zone of skin [22] = assay: Biodistribution in skin of nude mouse bearing human 293/KDR tumor at 197 +/- 16 uCi, iv after 30 mins; format: ADME, organism-based; conditions: in vivo, 0.5 h; procedure, shortened: as §2
# Zone of skin [23] = assay: Biodistribution in skin of nude mouse bearing human 293/KDR tumor at 197 +/- 16 uCi, iv after 60 mins; format: ADME, organism-based; conditions: in vivo, 1 h; procedure, shortened: as §2
# Bone [24] = assay: Biodistribution in bone of nude mouse bearing human 293/KDR tumor at 197 +/- 16 uCi, iv after 30 mins; format: ADME, organism-based, Bone element; conditions: in vivo, 0.5 h; procedure, shortened: as §2
# Bone [25] = assay: Biodistribution in bone of nude mouse bearing human 293/KDR tumor at 197 +/- 16 uCi, iv after 60 mins; format: ADME, organism-based, Bone element; conditions: in vivo, 1 h; procedure, shortened: as §2
# Muscle tissue [26] = assay: Biodistribution in muscle of nude mouse bearing human 293/KDR tumor at 197 +/- 16 uCi, iv after 30 mins; format: ADME, organism-based; conditions: in vivo, 0.5 h; procedure, shortened: as §2
# Muscle tissue [27] = assay: Biodistribution in muscle of nude mouse bearing human 293/KDR tumor at 197 +/- 16 uCi, iv after 60 mins; format: ADME, organism-based; conditions: in vivo, 1 h; procedure, shortened: as §2
# Liver [28] = assay: Biodistribution in liver of nude mouse bearing human 293/KDR tumor at 197 +/- 16 uCi, iv after 30 mins; format: ADME, organism-based; conditions: in vivo, 0.5 h; procedure, shortened: as §2
# Liver [29] = assay: Biodistribution in liver of nude mouse bearing human 293/KDR tumor at 197 +/- 16 uCi, iv after 60 mins; format: ADME, organism-based; conditions: in vivo, 1 h; procedure, shortened: as §2
# Kidney [30] = assay: Biodistribution in kidney of nude mouse bearing human 293/KDR tumor at 197 +/- 16 uCi, iv after 30 mins; format: ADME, organism-based; conditions: in vivo, 0.5 h; procedure, shortened: as §2
# Kidney [31] = assay: Biodistribution in kidney of nude mouse bearing human 293/KDR tumor at 197 +/- 16 uCi, iv after 60 mins; format: ADME, organism-based; conditions: in vivo, 1 h; procedure, shortened: as §2
# [32] = Metabolic stability in mouse liver microsome assessed as intact compound at 2 to 3 mCi after 15 mins by RP-HPLC; format: ADME; conditions: liver microsomes, read-out: Stability
# Procedure, shortened: (§3)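 Tracer (2–3 mCi in 100 µL ethanol) was preincubated with 0.5 mg/mL mouse hepatic microsomes in PBS pH 7.4 at 37 °C for 5 min. Reactions were started with 0.25 mM NADPH and sampled at 0–60 min. Aliquots were loaded on a celite plug and eluted with ethanol, and intact tracer was measured by RP-HPLC.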
# [33] = Metabolic stability in mouse liver microsome assessed as intact compound at 2 to 3 mCi after 30 mins by RP-HPLC; format: ADME; conditions: liver microsomes, read-out: Stability; procedure, shortened: as §3
# [34] = Metabolic stability in mouse liver microsome assessed as intact compound at 2 to 3 mCi after 45 mins by RP-HPLC; format: ADME; conditions: liver microsomes, read-out: Stability; procedure, shortened: as §3
compound,measurement,setting,value
COc1cc(C2=C(c3c[nH]c4ccccc34)C(=O)NC2=O)cc(OC)c1O[11CH3],logD,[1],1.99
same,Stability,Blood [2],61 % ID/g
same,Stability,Blood [3],62 % ID/g
same,Stability,Blood [4],0.38 % ID/g
same,Stability,Blood [5],0.29 % ID/g
same,Stability,[6],0.33 % ID/g
same,Stability,[7],0.17 % ID/g
same,Stability,Zone of skin [8],0.41 % ID/g
same,Stability,Zone of skin [9],0.21 % ID/g
same,Stability,Bone [10],0.19 % ID/g
same,Stability,Bone [11],0.11 % ID/g
same,Stability,Muscle tissue [12],0.17 % ID/g
same,Stability,Muscle tissue [13],0.09 % ID/g
same,Stability,Liver [14],2.64 % ID/g
same,Stability,Liver [15],1.68 % ID/g
same,Stability,Kidney [16],2.24 % ID/g
same,Stability,Kidney [17],0.79 % ID/g
same,Stability,Blood [18],0.36 % ID/g
same,Stability,Blood [19],0.19 % ID/g
same,Stability,[20],0.3 % ID/g
same,Stability,[21],0.14 % ID/g
same,Stability,Zone of skin [22],0.38 % ID/g
same,Stability,Zone of skin [23],0.14 % ID/g
same,Stability,Bone [24],0.15 % ID/g
same,Stability,Bone [25],0.09 % ID/g
same,Stability,Muscle tissue [26],0.2 % ID/g
same,Stability,Muscle tissue [27],0.08 % ID/g
same,Stability,Liver [28],2.89 % ID/g
same,Stability,Liver [29],2.95 % ID/g
same,Stability,Kidney [30],2.29 % ID/g
same,Stability,Kidney [31],0.8 % ID/g
same,remaining at 0.25 h,[32],40%
same,remaining at 0.5 h,[33],25%
same,remaining at 0.75 h,[34],16%
